Source: PubChem BioAssay
Only some compounds are listed: those with a hit (about 4.4% of all), similar ones and a draw of the others.
MPTP inh: mitochondrial permeability transition pore inhibitors, primary screen, biochemical, isolated mouse mitochondria, absorbance. Ca2+ swelling absorbance, 30 min. inhibition, % at 10 µM. 1.4% of 360,000 active. AID 602449, 2012;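 active = inhibition of 50% or more, scaled per plate between neutral and stimulator controls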
SENP1 inh: human SENP1 catalytic domain inhibitors, primary screen, biochemical, FRET, uHTS; Sentrin-specific protease 1 (Homo sapiens), Q9P0U3; recombinant SENP1 catalytic domain, CyPet-SUMO1-YPet FRET cleavage; inhibition, % at 10 µM; 0.21% of 360,000 active; AID 624204, 2012;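 active = inhibition at least 30% at 10 µM, raw YFP signal under a set limit, fluorescence ratio 0.5 to 1.5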
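Test system: recombinant human SENP1 catalytic domain, His6-tagged / Medium: pH 8 Tris buffer with EDTA, NaCl, BME, BSA, NP40, catalase / Also added: SUMO1 FRET substrate flanked by Cypet and Ypet, 25 nM / Times: 50 min reaction at room temperature / Signal: FRET, CFP and YFP emission / Control set: no-enzyme low control and enzyme-plus-DMSO high control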
GRIN3A LBD mod: binders of NR3A ligand-binding domain, primary screen, biophysical, differential scanning fluorimetry, uHTS; Glutamate receptor ionotropic, NMDA 3A (GRIN3A) ligand-binding domain; NR3A LBD differential scanning fluorimetry, Tm shift; 0% = protein alone, 100% = glycine-bound protein; Tm shift relative to glycine control, % at 25 µM; 2.5% of 340,000 active; AID 1259313, 2017;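 active = melting temperature shift of at least 10% of the positive control shift, at one fixed dose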
EBI2 block: EBI2 receptor antagonists, beta-arrestin recruitment, primary screen, cell-based, luminescence, 7a,25-OHC stimulation, uHTS; G-protein coupled receptor 183 (Homo sapiens), P32249; 7a,25-OHC stimulated; inhibition, % at 5 µM; 0.81% of 360,000 active; in the data active = inhibition above about 38%;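 note: enzyme fragment complementation signal reports receptor beta-arrestin coupling in cells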
Rh123 counter: fluorescence retest of MPTP screen hits in isolated mitochondria, single concentration | inhibition, % at 10 µM | 78% of 5,000 active | AID 624504, 2012 | membrane potential, Rhodamine 123 fluorescence | shares compounds with MPTP inh; in the data active = inhibition above about 22%
Large screens that a line does not name were inactive (follow-up assays come after a bar, where shown).

Cc1ccc(OCCNS(=O)(=O)c2ccc(N3CCCC3=O)cc2)cc1	MPTP inh 84 | Rh123 counter 70
Clc1nc(Oc2ccccc2)nc(-c2cn(-c3ccccc3)c3ccccc23)n1	none
Cc1ccc(-n2c(Cl)c(Cl)nc(Cl)c2=O)cc1	MPTP inh 67, EBI2 block 52 | Rh123 counter inactive
CC(C)(C)c1ccc(CNc2ccc([N+](=O)[O-])cn2)cc1	MPTP inh 56 | Rh123 counter 75
S=C(NCCCc1ccccc1)Nc1ccc(Cl)cc1	MPTP inh 97.4, GRIN3A LBD mod 22.0 | Rh123 counter 90.9
